# UHRF1 binding: human UHRF1 methylated DNA binding inhibitors | 370,000 tested, 0.75% active | UHRF1 binding to methylated oligo, TR-FRET | Q96T88 | inhibition, % at 4.4 µM;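 further: UHRF1 SRA domain binding a hemimethylated CpG hairpin DNA probe; 0% = median of test compound wells and 100% = reference inhibitor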
# Target sequence (Q96T88 whole entry, looked up, the tested form may be a part): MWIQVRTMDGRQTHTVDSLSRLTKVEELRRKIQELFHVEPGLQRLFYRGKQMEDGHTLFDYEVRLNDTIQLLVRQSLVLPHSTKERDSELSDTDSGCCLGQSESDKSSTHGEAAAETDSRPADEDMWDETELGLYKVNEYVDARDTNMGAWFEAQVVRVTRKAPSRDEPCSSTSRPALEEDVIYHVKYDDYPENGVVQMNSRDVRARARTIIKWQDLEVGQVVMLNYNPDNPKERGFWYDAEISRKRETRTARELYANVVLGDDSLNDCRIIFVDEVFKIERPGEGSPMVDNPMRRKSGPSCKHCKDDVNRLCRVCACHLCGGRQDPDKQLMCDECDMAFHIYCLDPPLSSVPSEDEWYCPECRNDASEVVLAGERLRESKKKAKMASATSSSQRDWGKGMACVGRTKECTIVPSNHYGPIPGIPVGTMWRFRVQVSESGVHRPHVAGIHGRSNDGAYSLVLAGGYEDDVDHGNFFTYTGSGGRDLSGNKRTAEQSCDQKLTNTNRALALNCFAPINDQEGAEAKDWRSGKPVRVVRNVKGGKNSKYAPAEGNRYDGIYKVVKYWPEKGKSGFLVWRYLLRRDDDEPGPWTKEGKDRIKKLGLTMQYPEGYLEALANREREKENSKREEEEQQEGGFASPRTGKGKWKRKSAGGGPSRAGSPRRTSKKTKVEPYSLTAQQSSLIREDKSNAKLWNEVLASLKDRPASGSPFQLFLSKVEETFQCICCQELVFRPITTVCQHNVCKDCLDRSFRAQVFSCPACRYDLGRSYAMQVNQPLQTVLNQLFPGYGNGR
# ABHD5-PLIN5 inh: ABHD5-PLIN5 protein interaction inhibition. inhibition, % at 4 µM. 360,000 tested, 0.78% active. Split G. princeps luciferase complementation, luminescence, 4 h;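 active means inhibition above the mean inhibition across every tested compound plus 3 SD, cut at about 22% in these data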;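 further: 0% = DMSO only wells and the 100% control is not disclosed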
# Arrestin-AP2 inh: human beta-arrestin and AP2 interaction inhibition. FITC-arrestin peptide / GST-AP2 beads, flow cytometry; AP2 beta2 appendage carries R879A mutation. inhibition, % at 10 µM. 340,000 tested, 0.31% active. AID 504490;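 active means inhibition above a set limit, near 3 SD of compounds lacking own fluorescence, cut at about 54% in these data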;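 further: plate controls were DMSO wells for no effect and 5 µM unlabelled arrestin peptide for full effect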
#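 System: GST-AP2 R879A glutathione beads. Medium: PBS with 0.05% Tween 20 and 0.1% BSA. Also added: FITC-arrestin peptide, 50 nM. Incubation: 12 min plus 1 h, RT. Measured by: high-throughput flow cytometry of beads, ex 488, em 535 nm. Evaluation: percent drop in bead-associated FITC signal.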
# B2AR ag: human beta-2 adrenergic receptor agonism by FAP; Am2.2-beta2AR cells, FAP receptor internalization, flow cytometry; 340,000 tested, 0.43% active; response, % (test concentration not listed); AID 504454; P07550;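 active means response above a set limit, near 3 SD of response in nonfluorescent compounds, cut at about 42% in these data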
# MBD2 DNA inh: MBD2-methylated oligo binding inhibition | 370,000 tested, 0.31% active | inhibition, % at 4.4 µM | Q9UBB5 | TR-FRET, MBD2 binding to methylated oligonucleotide; in the data active means inhibition above about 13%
# Rin1-Abl PPI inh: human Rin1-Abl interaction inhibition; P00519+Q13671; 360,000 tested, 0.4% active; AID 588664; inhibition, % at 7.35 µM; TR-FRET Rin1/Abl binding, biochemical; in the data active means inhibition above about 5%, passing the limit was not always enough
# UHRF1 DNA bind: UHRF1 methyl-oligo binding inhibition as MBD2 counter-screen. shares compounds with MBD2 DNA inh. UHRF1 binding to methylated oligonucleotide, TR-FRET. inhibition, % at 4.4 µM. 1,000 tested, 25% active;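 further: UHRF1 SRA domain binding a labeled hemimethylated CpG hairpin DNA; 0% = vehicle only and 100% = reference inhibitor with vehicle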
# MBD2 confirm: confirmation of human MBD2-DBD methylated oligonucleotide binding inhibitors. shares compounds with MBD2 DNA inh. AID 720531. 1,000 tested, 26% active. inhibition, % at 4.4 µM. TR-FRET MBD2-DBD binding to methylated oligonucleotide; in the data active means inhibition above about 14%
# The depositor's hits bear a star; . = no result given. This is a sample that favours compounds with a hit; in the whole collection about 2.5% have one here. Unless noted, no stated cut-off is given here; in the data, active means inhibition above about 21%; inactive means the rest.
SMILES,UHRF1 binding,ABHD5-PLIN5 inh,Arrestin-AP2 inh,B2AR ag,MBD2 DNA inh,Rin1-Abl PPI inh,UHRF1 DNA bind,MBD2 confirm
CCCCn1c(O)c(C(=O)/C=C/c2c[nH]c3ccccc23)c(=O)[nH]c1=O,1,-3,1,-194,1,1,.,.
COc1cc(OC)c(OC)cc1CNCCc1ccc(OC)c(OC)c1,6,-3,-6,-3,0,-2,.,.
N/C(=N\N=C/c1ccc(-c2ccc(O)c(C(=O)O)c2)o1)N[N+](=O)[O-],82*,-9,2,2,48*,-1,55*,18*
Cc1cc(O)c2c(c1)C(=O)[C@@]13C(=C2O)C(=O)[C@H]2C(O)[C@@H]1[C@H]1C(O)[C@@H]3C(=O)C3=C(O)c4c(O)cc(C)cc4C(=O)[C@@]312 (stereo not given in full),11,.,.,.,5,.,.,.
Cc1ccc(N2C(=O)NC(=O)/C(=C/c3ccoc3)C2=O)cc1,63*,6,-1,4,33*,4,86*,54*
C[C@H](NC(=O)OCc1ccccc1)[P+](=O)O,-3,.,.,.,14*,.,7,1
CC[N+](C)(CC)CCCCOc1ccc2c(c1)C(=O)c1cc(OCCCC[N+](C)(CC)CC)ccc1-2,41*,-4,-23,-5,17*,-25,49*,31*
COc1ccc(CNCCc2ccc(Cl)cc2Cl)cc1,0,-1,32,2,4,-1,.,.
COc1ccc(-n2c(O)c(/C=C3\C=Nc4ccc(Br)cc43)c(=O)[nH]c2=O)c(OC)c1,-2,22,27,9,28*,3,8,2
CCCC1(CC(C)C)C(=O)NC(=S)NC1=O,0,2,34,1,0,5,.,.
COC(=O)C1=C(c2cc3ccccc3s2)C[C@@H]2CC[C@H]1N2C(=O)NCC1CC1,5,10,1,7,1,-3,.,.
CCCCN1C(=O)/C(=C/C=C/c2ccco2)C(=O)NC1=S,83*,-5,32,0,29*,2,48*,19*
C#C[C@]1(O)CCC2C3C(=O)C=C4C(Cl)=CCC[C@]4(C)C3CC[C@@]21C (stereo not given in full),-4,0,7,9,-1,0,.,.
O=C1Nc2ccccc2Oc2ccccc21,-1,7,.,.,6,1,.,.
O=C(O)Cn1cc(/C=C2\C(=O)NC(=O)N(Cc3ccco3)C2=O)c2ccccc21,85*,10,2,2,25*,0,56*,18*
C#C[C@]1(O)CCC2C3CCC4=C/C(=N/OCC(=O)NC(C)C(=O)NC(CCSC)C(=O)O)CC[C@]4(C)C3CC[C@@]21C (stereo not given in full),5,-7,1,4,44*,1,4,3
CCCCSP1(=S)NCCCO1 (stereo not given),-6,-5,3,2,38*,0,5,1
NCC(O)c1cc(O)c(O)cc1F (stereo not given),27*,-6,4,-5,14*,2,14,4
COc1cccc2c1C(=O)c1c(O)c3c(c(O)c1C2=O)CC(O)(C(C)=NO)CC3OC1CC(N)C(O)C(C)O1 (stereo not given),95*,-4,17,-74,109*,-22,100*,109*
Cc1ccccc1CS(=O)(=O)Cc1ccc(C(=O)N2CCC3(CC2)OCCO3)o1,-2,-1,-4,3,2,0,.,.
COC(=O)C1=C(c2ccc(OCc3ccccc3)cc2)C[C@@H]2CC[C@H]1N2C(=O)NCc1ccccc1OC,0,-1,.,.,-7,0,.,.
C/C(=N\N1CCN(C)CC1)c1c(O)n(Cc2ccccc2)c(=O)[nH]c1=O,10,-6,-10,-6,5,2,.,.
O=P(Nc1cccc(Cl)c1)(Oc1ccccc1)Oc1ccccc1,-2,2,-24,2,0,-1,.,.
O=C(c1ccc(Cl)cc1)C1CCCN(Cc2ccc3ncccc3c2)C1 (stereo not given),25*,-5,-5,-6,15*,-1,8,2
COc1ccc(C(SCC(NC(=O)OCc2ccccc2)C(=O)O)c2ccc(OC)cc2)cc1 (stereo not given),0,0,.,.,-3,4,.,.
c1ccc(-c2cc(-c3ccccc3)[n+](-c3ccccc3)c(-c3ccccc3)c2)cc1,2,10,2,29,13*,-1,13,40*
